Bounds are passed on as bounds.

For test [1], the system named is Canis familiaris. In words: Tested for gastric antisecretory activity in histamine-stimulated gastric fistula dogs by intragastric administration. Format: functional. As to conditions: Canis lupus familiaris, Stomach, po. An outline of the steps: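 Conscious adult female beagles (6–12 kg) with simple gastric fistulas, fasted 18 h. After a 30-min basal period, drug given intragastrically via dosing plug with cannula closed 30 min, then histamine infused at 15 µg kg-1 h-1. Juice collected every 30 min for 4 h and titrated with 0.1 N NaOH to pH 7.0. ED50 is 50% inhibition of 4-h total acid output, from three-dose curves.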

Test [2] concerns Canis familiaris. Kind of test: Tested for relative antisecretory potency in histamine-stimulated gastric fistula dogs by intragastric administration. Format: functional. As to conditions: Canis lupus familiaris, Stomach, po. An outline of the steps:
(§1)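 Gastric fistula beagles given drug intragastrically, then histamine infused at 15 µg kg-1 h-1. Total acid output collected over 4 h by NaOH titration to pH 7.0, and percent inhibition curves built. Relative antisecretory potency and its limits were computed by bioassay statistical analysis of these dose-response data.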

Test [3] is filed under the species Canis familiaris. Kind of test: Activity ratio ED50 of diarrhea to ED50 of antisecretory in histamine -stimulated gastric fistula dogs. Format: functional, Canis lupus familiaris, Stomach. In short, it runs like this:
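Ratio of the 8-h rat diarrhea ED50 to the dog antisecretory ED50. Diarrhea: fasted (24 h) male Charles River rats (210–230 g; n = 6–12) given logarithmically graded oral doses and scored all-or-none hourly to 8 h, with ED50 from a maximum-likelihood logistic model. Antisecretory ED50: intragastric dosing in histamine-infused gastric fistula dogs, from 4-h acid output.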

Test [4] concerns Canis familiaris. In words: Tested for gastric antisecretory activity in histamine-stimulated Heidenhain pouch dogs by intravenous administration. As to conditions: Canis lupus familiaris, Stomach. It counts as functional.
For test [5], the system named is Canis familiaris. Kind of test: Tested for relative antisecretory potency in histamine-stimulated gastric fistula dogs by intragastric administration; value ranges from (0.53-1.76). It counts as functional. To be noted: Canis lupus familiaris, Stomach, po. An outline of the steps:
as §1

Test [6] relates to Canis familiaris. Kind of test: Tested for relative antisecretory potency in histamine-stimulated gastric fistula dogs by intragastric administration; value ranges from (0.13-0.48). It counts as functional. To be noted: Canis lupus familiaris, Stomach, po. An outline of the steps: as §1

For the compound `CCCCC(C)(O)C/C=C/[C@H]1[C@H](O)CC(=O)[C@@H]1C/C=C\C=C\CC(=O)OC` (stereo not given in full), the ED50 (as a rule, the dose at which the effect has come halfway, by size or by number of responders) in the test on Canis familiaris [1] is 0.08 µg/kg. Besides, the relative potency in the test on Canis familiaris [2] was found to be 1. Further, the Ratio in the test filed under Canis familiaris [3] stood at 1638.

In the test on Canis familiaris [4], `CCCCC(C)(O)C/C=C/[C@H]1[C@H](O)CC(=O)[C@@H]1CC#C/C=C/CC(=O)OC` (stereo not given in full) returned a 50% effective dose (ED50) of over 1 µg/kg.

Regarding `CCCCC(C)(O)C/C=C/[C@H]1[C@H](O)CC(=O)[C@@H]1C/C=C\C=C/CC(=O)OC.CCCCC(C)(O)C/C=C/[C@H]1[C@H](O)CC(=O)[C@@H]1C/C=C\C=C\CC(=O)OC` (mixture of isomers), the 50% effective dose (ED50) in the test with Canis familiaris [1] came to 0.08 µg/kg. Besides, the relative potency in the test on Canis familiaris [5] stood at 0.95. The Ratio in the test listed under Canis familiaris [3] came to 8025.

For the compound `CCCCC(C)(O)C/C=C/[C@H]1[C@H](O)CC(=O)[C@@H]1CCCCCCC(=O)OC` (stereo not given in full) [MISOPROSTOL], the ED50 in the test with Canis familiaris [1] turned out to be 0.28 µg/kg. The compound further displayed a relative potency in the test on Canis familiaris [6] of 0.26. The Ratio in the test listed under Canis familiaris [3] came to 1364.
